Source: ChEMBL document CHEMBL1268807, “Discovery of small molecule inhibitors of the PH domain leucine-rich repeat protein phosphatase (PHLPP) by chemical and virtual screening” (J Med Chem, 2010)
Active and inactive are the calls of the source. The calls are words filed in the database; no cut-off is given here.

Assays:
HT-29 (Homo sapiens) = assay: Inhibition of PHLPP in human HT29 cells assessed as increase of phosphorylation of Akt on Ser 473 at 100 to 250 uM after 24 hrs by immunoblotting relative to control
HT20 [1] = assay: Inhibition of PHLPP in human […] cells assessed as increase of phosphorylation of FoxO1/3alpha on Thr 24/32 at 100 uM after 24 hrs by immunoblotting; type: cell-based
Summary of the method: (§1)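 HT29 colon cells kept in DMEM with 5% FBS were given compounds (100 or 250 μM, DMSO vehicle) for 24 h, then lysed on ice. […] Densitometry normalized to actin and expressed relative to control lanes; three experiments, mean ± SEM.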

HT20 [2] = assay: Inhibition of PHLPP in human […] cells assessed as increase of phosphorylation of GSK3 alpha/beta on Ser21/9 at 100 uM after 24 hrs by immunoblotting; type: cell-based
Summary of the method: as §1

HT20 [3] = assay: Inhibition of PHLPP in human […] cells assessed as increase of phosphorylation of Akt on Ser 473 at 100 uM after 24 hrs by immunoblotting; type: cell-based
Summary of the method: as §1

[4] = target: T1, PH domain leucine-rich repeat-containing protein phosphatase 2 (Homo sapiens, UniProt Q6ZVD8); assay: Inhibition of PHLPP2 phosphatase domain expressed in Escherichia coli
T1 sequence (Q6ZVD8 whole entry): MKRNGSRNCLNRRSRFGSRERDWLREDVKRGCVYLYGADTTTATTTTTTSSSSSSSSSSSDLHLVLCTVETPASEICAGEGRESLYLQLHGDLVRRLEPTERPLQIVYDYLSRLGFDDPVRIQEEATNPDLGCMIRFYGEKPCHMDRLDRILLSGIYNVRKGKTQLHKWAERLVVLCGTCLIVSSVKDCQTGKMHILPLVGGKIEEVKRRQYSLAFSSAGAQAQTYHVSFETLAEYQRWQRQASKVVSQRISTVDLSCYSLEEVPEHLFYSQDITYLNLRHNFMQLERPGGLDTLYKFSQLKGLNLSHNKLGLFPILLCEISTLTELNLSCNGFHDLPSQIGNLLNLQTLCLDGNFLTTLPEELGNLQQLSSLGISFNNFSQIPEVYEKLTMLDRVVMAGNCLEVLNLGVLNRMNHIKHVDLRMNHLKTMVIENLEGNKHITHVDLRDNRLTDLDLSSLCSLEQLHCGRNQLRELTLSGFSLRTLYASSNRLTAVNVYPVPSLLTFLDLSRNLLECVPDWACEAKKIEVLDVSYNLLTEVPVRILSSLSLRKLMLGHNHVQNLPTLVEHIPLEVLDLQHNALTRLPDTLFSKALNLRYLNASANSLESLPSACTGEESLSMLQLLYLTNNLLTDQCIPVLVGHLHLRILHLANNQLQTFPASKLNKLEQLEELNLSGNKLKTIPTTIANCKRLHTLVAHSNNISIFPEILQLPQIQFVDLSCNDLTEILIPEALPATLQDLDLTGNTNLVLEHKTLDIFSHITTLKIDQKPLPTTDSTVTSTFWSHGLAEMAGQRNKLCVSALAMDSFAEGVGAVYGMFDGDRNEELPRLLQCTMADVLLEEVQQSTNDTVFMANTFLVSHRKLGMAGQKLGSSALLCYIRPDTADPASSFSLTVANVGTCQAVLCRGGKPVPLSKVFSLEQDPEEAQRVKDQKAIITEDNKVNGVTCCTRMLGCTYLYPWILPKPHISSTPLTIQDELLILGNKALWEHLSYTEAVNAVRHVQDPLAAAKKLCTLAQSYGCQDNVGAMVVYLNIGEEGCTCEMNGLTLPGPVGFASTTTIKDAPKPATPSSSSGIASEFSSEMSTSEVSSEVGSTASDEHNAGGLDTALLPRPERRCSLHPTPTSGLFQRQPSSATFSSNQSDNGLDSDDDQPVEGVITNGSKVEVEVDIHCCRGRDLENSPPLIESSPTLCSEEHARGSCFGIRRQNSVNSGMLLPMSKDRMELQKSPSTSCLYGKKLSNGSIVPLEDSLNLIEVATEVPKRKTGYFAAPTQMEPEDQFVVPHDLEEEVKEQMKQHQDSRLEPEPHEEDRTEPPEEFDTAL
Summary of the method: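 A405 was followed over time, slope taken, no-enzyme background subtracted. Inhibitor at seven concentrations versus DMSO (100%); fit to eq 1, IC50 = −C0 ln(1/2).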

[5] = Inhibition of PHLPP in human […] cells assessed as increase of phosphorylation of FoxO1/3alpha on Thr 24/32 at 100 to 250 uM after 24 hrs by immunoblotting; type: cell-based
Summary of the method: as §1

[6] = Inhibition of PHLPP in human […] cells assessed as increase of phosphorylation of GSK3 alpha/beta on Ser21/9 at 100 to 250 uM after 24 hrs by immunoblotting; type: cell-based
Summary of the method: as §1

HT-29 = assay: Cytotoxicity against human HT-29 cells at 100 uM after 24 hrs; type: cell-based; conditions: ht-29, 24 h
[7] = Inhibition of protein phosphatase 1 at 10 uM
Summary of the method: (§2)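 PP1, PP2B or PP2Cα phosphatase domain with 8 mM pNPP in each enzyme's optimal buffer. Compound added; activity taken from A405 and expressed relative to DMSO control. At least three experiments, mean ± SEM.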

[8] = target: Serine/threonine protein phosphatase PP2B-alpha catalytic subunit (Homo sapiens) (UniProt P16298); assay: Inhibition of protein phosphatase 2B at 10 uM
Summary of the method: as §2

[9] = target: T2, Protein phosphatase 1A (Homo sapiens) (UniProt P35813); assay: Inhibition of PP2Calpha at 10 uM
T2 sequence (whole entry): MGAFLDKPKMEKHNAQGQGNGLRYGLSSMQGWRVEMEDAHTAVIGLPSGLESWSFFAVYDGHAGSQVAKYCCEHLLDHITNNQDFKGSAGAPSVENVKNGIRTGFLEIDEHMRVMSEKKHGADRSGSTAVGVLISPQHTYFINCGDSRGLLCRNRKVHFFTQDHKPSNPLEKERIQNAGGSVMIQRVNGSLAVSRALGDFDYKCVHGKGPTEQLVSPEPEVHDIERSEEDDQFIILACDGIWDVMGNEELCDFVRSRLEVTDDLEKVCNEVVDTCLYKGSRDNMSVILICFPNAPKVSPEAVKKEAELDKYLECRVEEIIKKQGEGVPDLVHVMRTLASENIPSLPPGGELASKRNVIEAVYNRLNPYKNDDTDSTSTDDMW
Summary of the method: as §2

[10] = Inhibition of protein phosphatase 1 at 100 uM
Summary of the method: as §2

[11] = target: T2, Protein phosphatase 1A (Homo sapiens); assay: Inhibition of PP2Calpha at 100 uM
Summary of the method: as §2

COS-7 [12] = assay: Inhibition of PHLPP expressed in 24 hrs serum starved Cos7 cells assessed as half maximal increase of phosphorylation of Akt substrate after 30 mins by immunoblotting; type: cell-based; conditions: in the assay text read “after 35 mins” for “after 30 mins”
Summary of the method: (§3)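 COS 7 cells serum-starved 24 h in serum-free DMEM, then exposed 35 min at 37 °C to inhibitor over 4−400 or 3−300 μM; DMSO control. Lysates were immunoblotted for pSer473, pThr308, phospho-Akt-substrate motif, and actin. Densitometry normalized to actin and to DMSO (set to 1), fit to eq 2; four separate experiments, mean ± SEM.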

COS-7 [13] = assay: Inhibition of PHLPP expressed in 24 hrs serum starved Cos7 cells assessed as half maximal increase of phosphorylation on Thr308 after 30 mins by immunoblotting; type: cell-based; conditions: in the assay text read “after 35 mins” for “after 30 mins”
Summary of the method: as §3

[14] = Inhibition of PHLPP expressed in 24 hrs serum starved Cos7 cells assessed as increase of Akt phosphorylation after 30 mins by immunoblotting; conditions: COS-7
[15] = target: T3, PH domain leucine-rich repeat-containing protein phosphatase 2 (Homo sapiens) (UniProt Q6ZVD8); conditions: 10 uM
T3 sequence (whole entry): T1 sequence (Q6ZVD8 whole entry)

COS-7 [16] = assay: Induction of apoptosis assessed as basal level of apoptotic cells in african green monkey COS7 cells at 50 uM after 24 hrs by trypan blue exclusion assay
HT20 [17] = assay: Inhibition of PHLPP in human […] cells assessed as increase of phosphorylation of Akt on Ser 473 at 100 to 250 uM after 24 hrs by immunoblotting relative to control; type: cell-based
Summary of the method: as §1

SMILES | inhibition (HT-29 (Homo sapiens)) | other results
COc1cc(/N=N/c2ccc(S(=O)(=O)O)cc2)ccc1/N=N/c1ccc(O)c(C(=O)O)c1 | Active | 
O=C(O)c1c(O)c(/N=N/c2ccc(S(=O)(=O)Nc3ccccn3)cc2)cc2ccccc12 | Active | 
O=C(O)c1cc(/N=N/c2ccc(S(=O)(=O)Nc3nccs3)cc2)ccc1O | Active | 
CS(=O)(=O)c1cc2ccc(Nc3ccccc3)cc2c(O)c1/N=N/c1ccc(-c2ccc(/N=N/c3ccc(O)c(C(=O)O)c3)cc2)cc1 | Active | 
Nc1cc(S(=O)(=O)O)cc2cc(S(=O)(=O)O)c(/N=N/c3ccc(S(=O)(=O)c4ccc(/N=N/c5c(O)ccc6cccc(S(=O)(=O)O)c56)cc4)cc3)c(O)c12 | Active | 
CS(=O)(=O)c1cc2cc(Nc3ccccc3)ccc2c(O)c1/N=N/c1ccc(-c2ccc(/N=N/c3ccc(O)c(C(=O)O)c3)cc2)cc1 | Active | 
Cc1cc(-c2ccc(/N=N/c3c(S(=O)(=O)O)cc4cc(S(=O)(=O)O)cc(N)c4c3O)c(C)c2)ccc1/N=N/c1cc(S(=O)(=O)O)c2ccccc2c1O | Active | 
COc1ccc(NCc2c(O)ccc3ccccc23)cc1 |  | inhibition (HT20 [1]): Active; inhibition (HT20 [2]): Active; inhibition (HT20 [3]): inactive
Cc1cc(/N=N/c2ccc(/N=N/c3ccc(S(=O)(=O)O)cc3)cc2)cc(C(=O)O)c1O | Active | 
O=C1c2ccccc2-c2cc([N+](=O)[O-])c([N+](=O)[O-])cc21 | Active | 
O=C(O)C1CCCCC1c1c2ccc(=O)c(O)c-2oc2c(O)c(O)ccc12 (centres undefined) | Active | IC50 [4]: 10 µM
COc1ccc2nc3cc(Cl)ccc3c(Nc3ccc(C(=O)O)c(O)c3)c2c1 | Active | 
NS(=O)(=O)c1ccc(/N=N/c2ccc(O)c(C(=O)O)c2)cc1 | Active | 
O=C(O)c1c(O)c(/N=N/c2ccc(S(=O)(=O)Nc3nccs3)cc2)cc2ccccc12 | Active | 
Cc1ccc(/N=N/c2c(N)c(C)cc(/N=N/c3ccc(/N=N/c4ccc(O)c(C(=O)O)c4)cc3)c2N)c(S(=O)(=O)O)c1 | Active | 
Cc1cc(/N=N/c2ccc(/N=N/c3ccc(O)c(C(=O)O)c3)cc2)c(N)cc1N | Active | inhibition [5]: Active; inhibition [6]: Active; IC50 [4]: 3.75 µM

SMILES | inhibition (HT-29 (Homo sapiens)) | other results
CS(=O)(=O)c1ccc2c(/N=N/c3ccc(-c4ccc(/N=N/c5ccc(N)c6cc(S(=O)(=O)O)ccc56)cc4)cc3)ccc(N)c2c1 | Active | 
COc1cc(NCCC2CCCCN2)c2ncccc2c1 (centres undefined) | Active | inhibition [5]: Active; inhibition [6]: Active; Activity (HT-29): Toxic
S=C(Nc1ccc2cn[nH]c2c1)Nc1ccc2cn[nH]c2c1 | Active | 
Nc1cc(N)c(/N=N/c2ccc(S(=O)(=O)O)cc2)cc1/N=N/c1ccc(-c2ccc(/N=N/c3ccc(O)c(C(=O)O)c3)cc2)cc1 | Active | 
COc1cc(-c2ccc(/N=N/c3c(S(=O)(=O)O)cc4cc(N)ccc4c3O)c(OC)c2)ccc1/N=N/c1cc(S(=O)(=O)O)c2ccccc2c1O | Active | 
COc1ccc2nc3cc(Cl)ccc3c(Nc3ccc(C(=O)O)cc3)c2c1 | Active | inhibition [5]: Active; inhibition [6]: Active
NS(=O)(=O)c1ccc(/N=N/c2ncccc2O)cc1 | Active | 
CN(C)c1ccc(C(c2ccc(N(C)C)cc2)c2ccc([N+](=O)[O-])cc2)cc1 | Active | 
O=S(=O)(O)c1ccc(-c2nnc(-c3ccccn3)nc2-c2ccc(S(=O)(=O)O)o2)o1 | Active | 
Nc1c(/N=N/c2ccc(-c3ccc(/N=N/c4cc(S(=O)(=O)O)c5ccccc5c4N)cc3)cc2)cc(S(=O)(=O)O)c2ccccc12 | Active | 
Nc1c(S(=O)(=O)O)cc(Nc2cccc(S(N)(=O)=O)c2)c2c1C(=O)c1ccccc1C2=O | Active | inhibition [5]: Active; inhibition [6]: Active; inhibition [7]: inactive; inhibition [8]: inactive; inhibition [9]: inactive; inhibition [10]: 50%; inhibition [11]: 50%; Activity (COS-7 [12]): 36.4 µM; Activity (COS-7 [13]): 132 µM; IC50 [14]: 30 µM; inhibition [15]: 80%; basal apoptotic cells (COS-7 [16]): 12%
Nc1nc(SCc2ccccc2)c2ncn(Cc3ccccc3)c2n1 | Active | 
CN(C)CCOC(=O)c1ccc(N)cc1 | Active | 
CC(=O)Nc1ccc(Nc2cc(S(=O)(=O)O)c(N)c3c2C(=O)c2ccccc2C3=O)cc1 | Active | 
C[C@]12CC[C@H]3[C@@H](CCC4=CC(=O)CC[C@@]43C)[C@@H]1CC[C@@H]2C(=O)COS(=O)(=O)c1ccc(Br)cc1 |  | inhibition (HT20 [17]): Active
